These results are taken from ChEMBL document CHEMBL1151705, “Novel azalides derived from 16-membered macrolides. Part II: Isolation of the linear 9-formylcarboxylic acid and its sequential macrocyclization with an amino alcohol or an azidoamine” (2008).

Assay type in all cases: functional
Assay [1] has as its system Streptococcus pneumoniae. The assay can be described thus: Antimicrobial activity against drug-susceptible Streptococcus pneumoniae DP1 Type1 after 20 hrs by agar dilution method. To be noted: Streptococcus pneumoniae, 20 h; read-out: MIC. The essentials: (§1)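 Streptococci, H. influenzae and M. catarrhalis were precultured on blood agar plates. Suspensions of about 10⁶ CFU/ml were inoculated onto sensitivity disk agar supplemented with 5% horse blood and incubated at 37 °C for 20 h. MIC was read as the lowest drug concentration with no visible growth.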

Assay [2] concerns Streptococcus pneumoniae. The assay can be described thus: Antimicrobial activity against Streptococcus pneumoniae 10 expressing mefA after 20 hrs by agar dilution method. The note with it: Streptococcus pneumoniae, 20 h; read-out: MIC. In short, it runs like this: as §1
The subject of assay [3] is Staphylococcus aureus. The assay can be described thus: Antimicrobial activity against Staphylococcus aureus 4 constitutively expressing ermA after 20 hrs by agar dilution method. In short, it runs like this: (§2)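 Agar dilution MIC. S. aureus seed culture was grown in sensitivity test broth. Cell suspension (about 10⁶ CFU/ml) was inoculated onto sensitivity disk agar with 5% horse blood and incubated at 37 °C for 20 h. MIC was the lowest drug concentration that prevented visible growth.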

Assay [4] relates to Moraxella catarrhalis. As to the kind of experiment: Antimicrobial activity against drug-susceptible Moraxella catarrhalis 2 after 20 hrs by agar dilution method. To be noted: Moraxella catarrhalis, 20 h; read-out: MIC. The essentials: as §1
(In general: In agar dilution, organisms are placed on agar that contains the substance at set levels.)

The test system of assay [5] is Streptococcus pyogenes. As to the kind of experiment: Antimicrobial activity against Streptococcus pyogenes 2 constitutively expressing ermB after 20 hrs by agar dilution method. The essentials:
as §1

Assay [6] relates to Staphylococcus aureus. As to the kind of experiment: Antimicrobial activity against Staphylococcus aureus 6 expressing inducible ermB after 20 hrs by agar dilution method. The essentials:
as §2

Assay [7] concerns Streptococcus pneumoniae. As to the kind of experiment: Antimicrobial activity against Streptococcus pneumoniae 8 expressing inducible ermB after 20 hrs by agar dilution method. The note with it: Streptococcus pneumoniae, 20 h; read-out: MIC. The essentials: as §1
Assay [8] has as its system Staphylococcus aureus. The assay can be described thus: Antimicrobial activity against drug-susceptible Staphylococcus aureus 2 after 20 hrs by agar dilution method. To be noted: Staphylococcus aureus, 20 h; read-out: MIC. The essentials:
as §2

For assay [9], the system named is Haemophilus influenzae. As to the kind of experiment: Antimicrobial activity against drug-susceptible Haemophilus influenzae 4 after 20 hrs by agar dilution method. The note with it: Haemophilus influenzae, 20 h; read-out: MIC. In short, it runs like this:
as §1

Assay [10] concerns Staphylococcus aureus. The assay can be described thus: Antimicrobial activity against Staphylococcus aureus 5 expressing inducible ermB after 20 hrs by agar dilution method. To be noted: Staphylococcus aureus, 20 h; read-out: MIC. The essentials:
as §2

The test system of assay [11] is Streptococcus pneumoniae. As to the kind of experiment: Antimicrobial activity against Streptococcus pneumoniae 9 expressing mefA after 20 hrs by agar dilution method. To be noted: Streptococcus pneumoniae, 20 h; read-out: MIC. The essentials: as §1
Assay [12] relates to Haemophilus influenzae. As to the kind of experiment: Antimicrobial activity against drug-susceptible Haemophilus influenzae 1 after 20 hrs by agar dilution method. To be noted: Haemophilus influenzae, 20 h; read-out: MIC. In short, it runs like this: as §1
The subject of assay [13] is Streptococcus pyogenes. As to the kind of experiment: Antimicrobial activity against Streptococcus pyogenes 3 expressing mefA after 20 hrs by agar dilution method. The note with it: Streptococcus pyogenes, 20 h; read-out: MIC. The essentials:
as §1

The test system of assay [14] is Streptococcus pneumoniae. The assay can be described thus: Antimicrobial activity against drug-susceptible Streptococcus pneumoniae 2 after 20 hrs by agar dilution method. To be noted: Streptococcus pneumoniae, 20 h; read-out: MIC. The essentials:
as §1

For assay [15], the system named is Streptococcus pneumoniae. As to the kind of experiment: Antimicrobial activity against Streptococcus pneumoniae 7 expressing inducible ermB after 20 hrs by agar dilution method. The note with it: Streptococcus pneumoniae, 20 h; read-out: MIC. In short, it runs like this:
as §1

Assay [16] has as its system Staphylococcus aureus. The assay can be described thus: Antimicrobial activity against drug-susceptible Staphylococcus aureus 209P JC-1 after 20 hrs by agar dilution method. The note with it: Staphylococcus aureus, 209P, 20 h; read-out: MIC. In short, it runs like this:
as §2

Assay [17] relates to Streptococcus pneumoniae. As to the kind of experiment: Antimicrobial activity against Streptococcus pneumoniae 5 constitutively expressing ermB/mefA after 20 hrs by agar dilution method. The note with it: Streptococcus pneumoniae, 20 h; read-out: MIC. The essentials:
as §1

Assay [18] deals with Streptococcus pneumoniae. The assay can be described thus: Antimicrobial activity against Streptococcus pneumoniae 6 constitutively expressing ermB after 20 hrs by agar dilution method. The note with it: Streptococcus pneumoniae, 20 h; read-out: MIC. In short, it runs like this: as §1
Assay [19] concerns Haemophilus influenzae. The assay can be described thus: Antimicrobial activity against drug-susceptible Haemophilus influenzae 2 after 20 hrs by agar dilution method. The note with it: Haemophilus influenzae, 20 h; read-out: MIC. In short, it runs like this:
as §1

Assay [20] relates to Moraxella catarrhalis. The assay can be described thus: Antimicrobial activity against drug-susceptible Moraxella catarrhalis 1 after 20 hrs by agar dilution method. The note with it: Moraxella catarrhalis, 20 h; read-out: MIC. In short, it runs like this:
as §1

Assay [21] has as its system Haemophilus influenzae. As to the kind of experiment: Antimicrobial activity against drug-susceptible Haemophilus influenzae 3 after 20 hrs by agar dilution method. The note with it: Haemophilus influenzae, 20 h; read-out: MIC. In short, it runs like this:
as §1

The subject of assay [22] is Streptococcus pyogenes. As to the kind of experiment: Antimicrobial activity against drug-susceptible Streptococcus pyogenes 1 after 20 hrs by agar dilution method. The note with it: Streptococcus pyogenes, 20 h; read-out: MIC. In short, it runs like this: as §1
Assay [23] has as its system Staphylococcus aureus. The assay can be described thus: Antimicrobial activity against drug-susceptible Staphylococcus aureus 3 after 20 hrs by agar dilution method. To be noted: Staphylococcus aureus, 20 h; read-out: MIC. In short, it runs like this:
as §2

Molecules are shown by their SMILES. ≈ marks a conversion by molar mass, not a printed value. Where only a bound is given, the exact number is not on record here.

As for `CCOC(=O)[C@H]1[C@H](C)O[C@@H](O[C@H]2[C@H](N(C)C)[C@@H](O)[C@H](O[C@H]3[C@@H](CC=O)C[C@@H](C)[C@@H](OC(C)=O)CN(CCCCc4ccccc4)C[C@@H](C)OC(=O)C[C@@H](OC(=O)CC)[C@@H]3OC)O[C@@H]2C)C[C@@]1(C)OC(C)=O`, the MIC in assay [1] is 1 µg/mL (≈ 0.993 µM); in assay [2], 2 µg/mL (≈ 1.99 µM); in assay [3] it was more than 128 µg/mL; in [4], more than 128 µg/mL; in assay [5], more than 128 µg/mL; in assay [6] it was 8 µg/mL (≈ 7.94 µM). Besides, the MIC in assay [7] is more than 128 µg/mL; in [8] it was more than 128 µg/mL; in [9] it was more than 128 µg/mL; in [10], 4 µg/mL (≈ 3.97 µM); in assay [11], 2 µg/mL (≈ 1.99 µM); in assay [12], more than 128 µg/mL. The MIC is 4 µg/mL (≈ 3.97 µM) in assay [13]; 2 µg/mL (≈ 1.99 µM) in assay [14]; more than 128 µg/mL in [15]; 4 µg/mL (≈ 3.97 µM) in assay [16]; more than 128 µg/mL in assay [17]; more than 128 µg/mL in assay [18]. Further, the MIC in assay [19] is more than 128 µg/mL; in assay [20] it was 8 µg/mL (≈ 7.94 µM); in [21], more than 128 µg/mL; in assay [22] it was 2 µg/mL (≈ 1.99 µM); in assay [23], 4 µg/mL (≈ 3.97 µM).

For `CCOC(=O)[C@H]1[C@H](C)O[C@@H](O[C@H]2[C@H](N(C)C)[C@@H](O)[C@H](O[C@H]3[C@@H](CC=O)C[C@@H](C)[C@@H](O)CN(CCCCc4ccccc4)CCCOC(=O)C[C@@H](OC(=O)CC)[C@@H]3OC)O[C@@H]2C)C[C@@]1(C)OC(C)=O`, the MIC in [1] was 0.13 µg/mL (≈ 0.135 µM); in assay [2], 0.13 µg/mL (≈ 0.135 µM); in assay [3], more than 128 µg/mL; in assay [4] it was 0.25 µg/mL (≈ 0.259 µM); in [5], more than 128 µg/mL; in assay [6] it was 0.5 µg/mL (≈ 0.518 µM). The MIC in assay [7] was 16 µg/mL (≈ 16.6 µM); in assay [8] it was 1 µg/mL (≈ 1.04 µM); in [9], 8 µg/mL (≈ 8.29 µM); in assay [10], 0.25 µg/mL (≈ 0.259 µM); in assay [11] it was 0.25 µg/mL (≈ 0.259 µM); in [12], 16 µg/mL (≈ 16.6 µM). The MIC in assay [13] was 0.13 µg/mL (≈ 0.135 µM); in assay [14], 0.13 µg/mL (≈ 0.135 µM); in assay [15] it was 4 µg/mL (≈ 4.14 µM); in [16], 0.25 µg/mL (≈ 0.259 µM); in assay [17], more than 128 µg/mL; in [19], 1 µg/mL (≈ 1.04 µM). Also, the MIC was determined as 0.13 µg/mL (≈ 0.135 µM) in assay [20], 4 µg/mL (≈ 4.14 µM) in assay [21], 0.06 µg/mL (≈ 0.0622 µM) in assay [22] and 0.25 µg/mL (≈ 0.259 µM) in [23].

Regarding `CCOC(=O)[C@H]1[C@H](C)O[C@@H](O[C@H]2[C@H](N(C)C)[C@@H](O)[C@H](O[C@H]3[C@@H](CC=O)C[C@@H](C)[C@@H](OC(C)=O)CN(CCCCc4ccccc4)CCC[C@@H](C)OC(=O)C[C@@H](OC(=O)CC)[C@@H]3OC)O[C@@H]2C)C[C@@]1(C)OC(C)=O`, the MIC in assay [1] was 0.25 µg/mL (≈ 0.241 µM); in assay [2] it was 0.13 µg/mL (≈ 0.126 µM); in [3], more than 128 µg/mL; in assay [4], 2 µg/mL (≈ 1.93 µM); in assay [5], more than 128 µg/mL; in assay [6] it was 2 µg/mL (≈ 1.93 µM). Besides, the MIC in assay [7] is 4 µg/mL (≈ 3.86 µM); in assay [8], 2 µg/mL (≈ 1.93 µM); in assay [9] it was more than 128 µg/mL; in assay [10], 1 µg/mL (≈ 0.966 µM); in assay [11], 0.25 µg/mL (≈ 0.241 µM); in assay [12], more than 128 µg/mL. Also, the MIC in [13] is 1 µg/mL (≈ 0.966 µM); in assay [14], 0.25 µg/mL (≈ 0.241 µM); in assay [15] it was 4 µg/mL (≈ 3.86 µM); in [16], 0.5 µg/mL (≈ 0.483 µM); in assay [17] it was more than 128 µg/mL; in assay [18], more than 128 µg/mL. The MIC is 4 µg/mL (≈ 3.86 µM) in assay [19]; 1 µg/mL (≈ 0.966 µM) in assay [20]; more than 128 µg/mL in [21]; 0.25 µg/mL (≈ 0.241 µM) in [22]; 1 µg/mL (≈ 0.966 µM) in assay [23].

Take `CCOC(=O)[C@H]1[C@H](C)O[C@@H](O[C@H]2[C@H](N(C)C)[C@@H](O)[C@H](O[C@H]3[C@@H](CC=O)C[C@@H](C)[C@@H](O)CN(CCCCc4ccccc4)CCC[C@@H](C)OC(=O)C[C@@H](OC(=O)CC)[C@@H]3OC)O[C@@H]2C)C[C@@]1(C)OC(C)=O`: the MIC in [1] was 0.06 µg/mL (≈ 0.0604 µM); in assay [2], 0.06 µg/mL (≈ 0.0604 µM); in assay [3], more than 128 µg/mL; in [4], 0.5 µg/mL (≈ 0.503 µM); in assay [5], 64 µg/mL (≈ 64.4 µM); in assay [6], 0.5 µg/mL (≈ 0.503 µM). Besides, the MIC was determined as 1 µg/mL (≈ 1.01 µM) in assay [7]; 1 µg/mL (≈ 1.01 µM) in [8]; 16 µg/mL (≈ 16.1 µM) in assay [9]; 0.25 µg/mL (≈ 0.252 µM) in assay [10]; 0.13 µg/mL (≈ 0.131 µM) in assay [11]; 32 µg/mL (≈ 32.2 µM) in [12]. In addition, the MIC was 0.25 µg/mL (≈ 0.252 µM) in assay [13]; 0.06 µg/mL (≈ 0.0604 µM) in assay [14]; 1 µg/mL (≈ 1.01 µM) in assay [15]; 0.25 µg/mL (≈ 0.252 µM) in assay [16]; more than 128 µg/mL in assay [17]; 64 µg/mL (≈ 64.4 µM) in assay [18]. In addition, the MIC in assay [19] stood at 0.5 µg/mL (≈ 0.503 µM); in assay [20], 0.25 µg/mL (≈ 0.252 µM); in assay [21], 8 µg/mL (≈ 8.05 µM); in assay [22], 0.13 µg/mL (≈ 0.131 µM); in assay [23] it was 0.25 µg/mL (≈ 0.252 µM).
